Experimental data reported in ChEMBL document CHEMBL4339195, “Di-aryl Sulfonamide Motif Adds π-Stacking Bulk in Negative Allosteric Modulators of the NMDA Receptor” (ACS Med Chem Lett, 2019).
pIC50: −log10 of the molar value. Activity calls are given as the source filed them. The calls are words filed in the database; no cut-off is given here.

Columns and labels:
[1] = molecular target: T1, Ionotropic glutamate receptor NMDA 1/2D (Rattus norvegicus) (UniProt P35439+Q62645); test: Negative allosteric modulation of recombinant rat GluN1/GluN2D expressed in Xenopus laevis oocytes assessed as inhibition of glutamate/glycine-induced current response at saturated concentration at -40 mV holding potential by two-electrode voltage clamp method relative to glutamate/glycine; format: cell-based
Outline: (§1)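 Hill fit of the composite concentration-response curve in oocytes, with agonist 100 µM glutamate plus 30 µM glycine. Residual response in saturating compound is either fixed at 0 or fitted. 8-16 oocytes from 2-3 frogs.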

[2] = molecular target: T2, Glutamate NMDA receptor; Grin1/Grin2c (Rattus norvegicus) (UniProt P35439+Q00961); test: Negative allosteric modulation of recombinant rat GluN1/GluN2C expressed in Xenopus laevis oocytes assessed as inhibition of glutamate/glycine-induced current response at 30 uM at -40 mV holding potential by two-electrode voltage clamp method relative to glutamate/glycine; format: cell-based; conditions: for residual activity: values are per cent of control
Outline: (§2)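 Oocytes recorded while the drug is co-applied with a maximally effective 100 µM glutamate plus 30 µM glycine. Response is expressed as percent of the glutamate/glycine control. IC50 comes from a Hill fit to the average composite concentration-response curve. 8-16 oocytes from 2-3 frogs per compound and receptor.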

[3] = molecular target: T1, Ionotropic glutamate receptor NMDA 1/2D (Rattus norvegicus); test: Negative allosteric modulation of recombinant rat GluN1/GluN2D expressed in Xenopus laevis oocytes assessed as inhibition of glutamate/glycine-induced current response at 30 uM at -40 mV holding potential by two-electrode voltage clamp method relative to glutamate/glycine; format: cell-based; conditions: for residual activity: values are per cent of control; outline: as §2
[4] = molecular target: T2, Glutamate NMDA receptor; Grin1/Grin2c (Rattus norvegicus); test: Negative allosteric modulation of recombinant rat GluN1/GluN2C expressed in Xenopus laevis oocytes assessed as inhibition of glutamate/glycine-induced current response at saturated concentration at -40 mV holding potential by two-electrode voltage clamp method relative to glutamate/glycine; format: cell-based; outline: as §1
[5] = molecular target: Ionotropic glutamate receptor NMDA 1/2D (Rattus norvegicus, UniProt P35439+Q62645); test: Negative allosteric modulation of recombinant rat GluN1/GluN2D expressed in Xenopus laevis oocytes assessed as inhibition of glutamate/glycine-induced current response at -40 mV holding potential by two-electrode voltage clamp method; format: cell-based; outline: as §2
[6] = molecular target: Glutamate NMDA receptor; Grin1/Grin2c (Rattus norvegicus, UniProt P35439+Q00961); test: Negative allosteric modulation of recombinant rat GluN1/GluN2C expressed in Xenopus laevis oocytes assessed as inhibition of glutamate/glycine-induced current response at -40 mV holding potential by two-electrode voltage clamp method; format: cell-based; outline: as §2
[7] = molecular target: T3, Glutamate NMDA receptor; Grin1/Grin2a (Rattus norvegicus) (UniProt P35439+Q00959); test: Negative allosteric modulation of recombinant rat GluN1/GluN2A expressed in Xenopus laevis oocytes assessed as residual glutamate/glycine-induced current response at 30 uM at -40 mV holding potential by two-electrode voltage clamp method relative to glutamate/glycine
[8] = molecular target: Glutamate receptor 1 (Rattus norvegicus) (UniProt P19490); test: Negative allosteric modulation of recombinant rat GluA1 expressed in Xenopus laevis oocytes assessed as inhibition of glutamate-induced current response at 30 uM at -40 mV holding potential by two-electrode voltage clamp method relative to glutamate alone; format: cell-based
Outline: (§3)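 Oocyte two-electrode voltage clamp at -40 mV holding. Test compound co-applied with agonist; response given as percent of the mean of control and recovery currents to agonist alone. Agonists: 100 µM glutamate (AMPA, kainate), 100 µM GABA (GABA receptors), 100 µM glycine (glycine receptor), 100 µM serotonin (5-HT3A), 9 µM ATP (P2X), 1 µM acetylcholine (nicotinic).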

[9] = system: Glutamate receptor 3 (Homo sapiens), P42263 [L513Y]; test: Negative allosteric modulation of human GluA3 L513Y mutant expressed in Xenopus laevis oocytes assessed as inhibition of glutamate-induced current response at 30 uM at -40 mV holding potential by two-electrode voltage clamp method relative to glutamate alone; format: cell-based; outline: as §3
[10] = species on record: Homo sapiens; test: Negative allosteric modulation of human GluA2 R607Q mutant expressed in Xenopus laevis oocytes assessed as inhibition of glutamate-induced current response at 30 uM at -40 mV holding potential by two-electrode voltage clamp method relative to glutamate alone; format: cell-based; outline: as §3
[11] = molecular target: T4, Glycine receptor subunit alpha-1 (Rattus norvegicus) (UniProt P07727); test: Negative allosteric modulation of rat glycine alpha1 expressed in Xenopus laevis oocytes assessed as inhibition of glycine-induced current response at 30 uM at -40 mV holding potential by two-electrode voltage clamp method relative to glycine alone; format: cell-based; outline: as §3
T4 sequence (whole entry): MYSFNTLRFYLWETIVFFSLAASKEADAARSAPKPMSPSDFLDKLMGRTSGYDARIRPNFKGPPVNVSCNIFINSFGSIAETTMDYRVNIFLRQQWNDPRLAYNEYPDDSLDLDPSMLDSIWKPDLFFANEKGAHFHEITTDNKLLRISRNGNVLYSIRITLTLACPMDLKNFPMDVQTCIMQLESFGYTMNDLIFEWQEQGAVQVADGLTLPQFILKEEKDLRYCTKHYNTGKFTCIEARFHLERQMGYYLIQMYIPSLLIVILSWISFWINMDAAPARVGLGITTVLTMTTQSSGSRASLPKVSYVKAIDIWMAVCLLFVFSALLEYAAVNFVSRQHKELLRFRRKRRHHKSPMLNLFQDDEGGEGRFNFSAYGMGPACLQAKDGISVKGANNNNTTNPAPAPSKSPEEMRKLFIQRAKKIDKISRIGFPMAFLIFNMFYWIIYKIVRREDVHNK

[12] = molecular target: CHRNA1/CHRNB1/CHRNG/CHRND (Rattus norvegicus) (UniProt P25109+P25108+P25110+P18916); test: Negative allosteric modulation of rat alpha1betagammadelta nACHR expressed in Xenopus laevis oocytes assessed as inhibition of acetylcholine-induced current response at 30 uM at -40 mV holding potential by two-electrode voltage clamp method relative to acetylcholine alone; format: cell-based; outline: as §3
[13] = species on record: Rattus norvegicus; test: Negative allosteric modulation of rat GABAA alpha1beta2gamma2S expressed in Xenopus laevis oocytes assessed as inhibition of GABA-induced current response at 30 uM at -40 mV holding potential by two-electrode voltage clamp method relative to GABA alone; format: cell-based; outline: as §3
[14] = system: Glutamate receptor 4 (Homo sapiens), P48058 [L505Y]; test: Negative allosteric modulation of human GluA4 L505Y mutant expressed in Xenopus laevis oocytes assessed as inhibition of glutamate-induced current response at 30 uM at -40 mV holding potential by two-electrode voltage clamp method relative to glutamate alone; format: cell-based; outline: as §3
[15] = molecular target: Glutamate receptor ionotropic, kainate 2 (Rattus norvegicus) (UniProt P42260); test: Negative allosteric modulation of rat GluK2 expressed in Xenopus laevis oocytes assessed as inhibition of glutamate-induced current response at 30 uM at -40 mV holding potential in presence of concanavalin A by two-electrode voltage clamp method relative to glutamate alone; format: cell-based; outline: as §3
[16] = species on record: Rattus norvegicus; test: Negative allosteric modulation of rat GABAA rho expressed in Xenopus laevis oocytes assessed as inhibition of GABA-induced current response at 30 uM at -40 mV holding potential by two-electrode voltage clamp method relative to GABA alone; format: cell-based; outline: as §3
[17] = molecular target: T2, Glutamate NMDA receptor; Grin1/Grin2c (Rattus norvegicus); test: Negative allosteric modulation of recombinant rat GluN1/GluN2C expressed in Xenopus laevis oocytes assessed as remaining glutamate/glycine-induced current response at 10 uM at -40 mV holding potential by two-electrode voltage clamp method relative to glutamate/glycine
[18] = molecular target: T1, Ionotropic glutamate receptor NMDA 1/2D (Rattus norvegicus); test: Negative allosteric modulation of recombinant rat GluN1/GluN2D expressed in Xenopus laevis oocytes assessed as residual glutamate/glycine-induced current response at 10 uM at -40 mV holding potential by two-electrode voltage clamp method relative to glutamate/glycine
[19] = molecular target: T5, 5-hydroxytryptamine receptor 3A (Rattus norvegicus) (UniProt P35563); test: Negative allosteric modulation of rat 5HT3A expressed in Xenopus laevis oocytes assessed as inhibition of serotonin-induced current response at 30 uM at -40 mV holding potential by two-electrode voltage clamp method relative to serotonin alone; format: cell-based; outline: as §3
T5 sequence (whole entry): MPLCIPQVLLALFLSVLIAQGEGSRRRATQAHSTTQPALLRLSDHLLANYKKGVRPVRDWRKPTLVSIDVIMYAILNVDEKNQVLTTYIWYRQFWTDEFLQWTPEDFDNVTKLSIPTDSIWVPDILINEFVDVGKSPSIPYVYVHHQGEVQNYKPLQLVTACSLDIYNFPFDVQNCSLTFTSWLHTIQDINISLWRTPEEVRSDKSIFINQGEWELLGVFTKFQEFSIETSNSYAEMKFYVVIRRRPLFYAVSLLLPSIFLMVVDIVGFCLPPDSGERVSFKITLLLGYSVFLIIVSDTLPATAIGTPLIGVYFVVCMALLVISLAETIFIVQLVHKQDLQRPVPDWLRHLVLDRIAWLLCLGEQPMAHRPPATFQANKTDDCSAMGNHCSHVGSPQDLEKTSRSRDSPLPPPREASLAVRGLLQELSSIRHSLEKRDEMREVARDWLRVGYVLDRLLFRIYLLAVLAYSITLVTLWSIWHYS

[20] = molecular target: Glutamate NMDA receptor; Grin1/Grin2a (Rattus norvegicus, UniProt P35439+Q00959); test: Negative allosteric modulation of recombinant rat GluN1/GluN2A expressed in Xenopus laevis oocytes assessed as inhibition of glutamate/glycine-induced current response at -40 mV holding potential by two-electrode voltage clamp method; format: cell-based; outline: as §2
[21] = molecular target: T3, Glutamate NMDA receptor; Grin1/Grin2a (Rattus norvegicus); test: Negative allosteric modulation of recombinant rat GluN1/GluN2A expressed in Xenopus laevis oocytes assessed as remaining glutamate/glycine-induced current response at 6 uM at -40 mV holding potential by two-electrode voltage clamp method relative to glutamate/glycine
[22] = molecular target: T1, Ionotropic glutamate receptor NMDA 1/2D (Rattus norvegicus); test: Potency index, ratio of NP11999 IC50 to test compound IC50 for negative allosteric modulation of recombinant rat GluN1/GluN2D expressed in Xenopus laevis oocytes assessed as inhibition of glutamate/glycine-induced current response; format: cell-based
[23] = molecular target: T2, Glutamate NMDA receptor; Grin1/Grin2c (Rattus norvegicus); test: Potency index, ratio of NP11999 IC50 to test compound IC50 for negative allosteric modulation of recombinant rat GluN1/GluN2C expressed in Xenopus laevis oocytes assessed as inhibition of glutamate/glycine-induced current response; format: cell-based

Glutamate receptor 4 (Homo sapiens), P48058 [L505Y], sequence (P48058 whole entry L505Y): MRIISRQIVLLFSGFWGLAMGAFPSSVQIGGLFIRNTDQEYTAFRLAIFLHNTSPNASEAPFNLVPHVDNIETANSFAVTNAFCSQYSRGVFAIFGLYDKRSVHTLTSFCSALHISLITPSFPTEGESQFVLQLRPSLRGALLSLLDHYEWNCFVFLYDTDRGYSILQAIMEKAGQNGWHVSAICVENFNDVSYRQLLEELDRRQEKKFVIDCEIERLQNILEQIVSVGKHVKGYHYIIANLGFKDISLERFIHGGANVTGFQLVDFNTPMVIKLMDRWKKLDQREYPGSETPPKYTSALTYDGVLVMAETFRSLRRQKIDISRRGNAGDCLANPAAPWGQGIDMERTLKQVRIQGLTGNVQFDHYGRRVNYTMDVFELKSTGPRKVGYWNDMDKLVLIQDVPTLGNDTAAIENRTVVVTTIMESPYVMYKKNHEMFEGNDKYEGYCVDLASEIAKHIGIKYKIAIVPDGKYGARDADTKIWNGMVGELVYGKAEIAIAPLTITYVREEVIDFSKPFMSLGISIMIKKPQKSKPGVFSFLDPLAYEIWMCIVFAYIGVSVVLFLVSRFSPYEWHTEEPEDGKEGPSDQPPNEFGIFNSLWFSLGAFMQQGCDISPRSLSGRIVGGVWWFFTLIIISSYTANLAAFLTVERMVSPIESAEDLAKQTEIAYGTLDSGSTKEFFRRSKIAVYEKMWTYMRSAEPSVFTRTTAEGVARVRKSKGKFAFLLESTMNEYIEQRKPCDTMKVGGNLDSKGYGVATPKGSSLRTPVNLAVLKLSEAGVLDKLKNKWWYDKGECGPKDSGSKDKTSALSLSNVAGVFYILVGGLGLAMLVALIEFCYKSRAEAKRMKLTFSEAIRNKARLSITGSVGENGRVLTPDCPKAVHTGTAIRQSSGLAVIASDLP
Glutamate receptor 1 (Rattus norvegicus), sequence (P19490 whole entry): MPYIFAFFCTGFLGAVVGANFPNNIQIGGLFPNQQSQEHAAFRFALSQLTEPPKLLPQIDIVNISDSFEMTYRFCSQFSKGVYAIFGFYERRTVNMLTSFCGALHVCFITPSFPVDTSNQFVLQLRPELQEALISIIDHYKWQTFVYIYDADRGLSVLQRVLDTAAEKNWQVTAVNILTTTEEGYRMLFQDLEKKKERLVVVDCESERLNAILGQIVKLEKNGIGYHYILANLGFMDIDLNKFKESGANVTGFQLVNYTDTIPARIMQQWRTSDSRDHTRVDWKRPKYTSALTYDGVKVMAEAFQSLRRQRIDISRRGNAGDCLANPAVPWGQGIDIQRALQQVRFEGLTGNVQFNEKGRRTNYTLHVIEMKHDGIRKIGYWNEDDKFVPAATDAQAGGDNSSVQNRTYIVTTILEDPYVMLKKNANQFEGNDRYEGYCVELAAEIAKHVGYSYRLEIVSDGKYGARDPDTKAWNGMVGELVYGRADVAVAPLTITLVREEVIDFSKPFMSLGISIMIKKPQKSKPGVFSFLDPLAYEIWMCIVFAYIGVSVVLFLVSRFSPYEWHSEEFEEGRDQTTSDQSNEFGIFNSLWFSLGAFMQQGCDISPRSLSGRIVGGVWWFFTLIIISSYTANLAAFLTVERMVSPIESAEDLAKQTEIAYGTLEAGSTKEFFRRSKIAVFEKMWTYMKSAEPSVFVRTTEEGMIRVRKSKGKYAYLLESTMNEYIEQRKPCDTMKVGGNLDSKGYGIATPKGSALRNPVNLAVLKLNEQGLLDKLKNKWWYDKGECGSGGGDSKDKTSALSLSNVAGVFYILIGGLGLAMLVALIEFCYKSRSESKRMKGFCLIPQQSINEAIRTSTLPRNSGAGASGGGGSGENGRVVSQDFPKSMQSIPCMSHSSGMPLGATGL
Glutamate receptor ionotropic, kainate 2 (Rattus norvegicus), sequence (P42260 whole entry): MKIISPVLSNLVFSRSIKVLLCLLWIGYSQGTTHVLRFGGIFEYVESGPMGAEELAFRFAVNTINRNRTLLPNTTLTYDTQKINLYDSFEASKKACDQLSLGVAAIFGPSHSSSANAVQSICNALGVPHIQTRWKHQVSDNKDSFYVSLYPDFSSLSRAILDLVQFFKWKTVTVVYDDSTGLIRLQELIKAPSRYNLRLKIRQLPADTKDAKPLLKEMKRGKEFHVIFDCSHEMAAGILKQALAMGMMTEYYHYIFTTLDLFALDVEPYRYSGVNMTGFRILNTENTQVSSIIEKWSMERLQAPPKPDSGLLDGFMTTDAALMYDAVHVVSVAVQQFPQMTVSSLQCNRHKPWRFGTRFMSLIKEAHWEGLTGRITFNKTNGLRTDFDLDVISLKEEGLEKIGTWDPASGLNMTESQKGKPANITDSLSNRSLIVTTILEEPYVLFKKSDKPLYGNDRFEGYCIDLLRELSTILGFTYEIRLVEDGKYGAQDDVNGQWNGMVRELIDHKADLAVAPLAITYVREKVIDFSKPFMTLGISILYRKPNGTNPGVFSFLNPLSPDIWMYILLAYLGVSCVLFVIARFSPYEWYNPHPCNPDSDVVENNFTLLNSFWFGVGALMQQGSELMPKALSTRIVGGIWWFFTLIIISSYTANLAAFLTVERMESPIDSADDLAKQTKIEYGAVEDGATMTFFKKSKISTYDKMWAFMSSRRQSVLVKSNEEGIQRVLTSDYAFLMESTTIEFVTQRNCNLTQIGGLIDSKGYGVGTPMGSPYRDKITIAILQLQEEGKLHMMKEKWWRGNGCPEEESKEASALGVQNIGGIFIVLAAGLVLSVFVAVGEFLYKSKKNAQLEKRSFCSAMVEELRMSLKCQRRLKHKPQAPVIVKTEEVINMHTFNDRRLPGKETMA
Glutamate receptor 3 (Homo sapiens), P42263 [L513Y], sequence (P42263 whole entry L513Y): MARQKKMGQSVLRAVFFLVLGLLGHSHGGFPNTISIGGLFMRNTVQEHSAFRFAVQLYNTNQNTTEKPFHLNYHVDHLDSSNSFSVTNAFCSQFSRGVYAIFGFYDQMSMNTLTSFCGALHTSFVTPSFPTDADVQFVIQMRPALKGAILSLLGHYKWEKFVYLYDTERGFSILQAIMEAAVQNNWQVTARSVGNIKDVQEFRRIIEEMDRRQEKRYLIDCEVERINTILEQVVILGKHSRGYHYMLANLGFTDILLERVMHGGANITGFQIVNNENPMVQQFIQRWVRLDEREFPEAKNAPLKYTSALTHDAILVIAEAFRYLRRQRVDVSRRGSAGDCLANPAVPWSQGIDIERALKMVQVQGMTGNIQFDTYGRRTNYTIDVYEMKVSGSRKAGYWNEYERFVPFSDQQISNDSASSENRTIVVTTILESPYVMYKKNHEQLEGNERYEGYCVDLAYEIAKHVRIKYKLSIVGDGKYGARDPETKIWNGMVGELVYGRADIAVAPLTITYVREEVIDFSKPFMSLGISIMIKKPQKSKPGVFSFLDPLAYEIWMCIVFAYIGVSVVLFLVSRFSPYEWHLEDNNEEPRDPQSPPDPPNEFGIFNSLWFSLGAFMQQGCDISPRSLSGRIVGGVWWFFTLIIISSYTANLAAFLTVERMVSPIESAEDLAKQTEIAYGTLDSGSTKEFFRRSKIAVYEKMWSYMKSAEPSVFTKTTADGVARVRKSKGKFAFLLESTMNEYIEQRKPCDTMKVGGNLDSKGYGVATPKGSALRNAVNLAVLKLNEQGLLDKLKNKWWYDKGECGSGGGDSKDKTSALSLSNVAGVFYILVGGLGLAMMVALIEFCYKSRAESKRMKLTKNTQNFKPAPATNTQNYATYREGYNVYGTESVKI

Row | SMILES | inhibition [1] [%] | residual activity [2] [%] | residual activity [3] [%] | inhibition [4] [%] | pIC50 [5] | pIC50 [6] | further results
1 | CCN(CC)C(=O)Oc1ccc(C(=O)Nc2cccc(CNS(=O)(=O)c3ccccc3)c2)cc1 | 0 | 60 | 46 | 0 | 4.54 | 4.35 | –
2 | CCN(CC)C(=O)Oc1ccc(C(=O)Nc2cccc(C(=O)Nc3ccccc3)c2)cc1 | – | – | – | – | 5.10 | – | –
3 | CCN(CC)C(=O)Oc1ccc(C(=O)Nc2ccc(CCNS(=O)(=O)c3cccnc3)cc2)cc1 | 0 | 37 | 26 | 0 | 5.29 | 4.92 | –
4 | CCN(CC)C(=O)Oc1ccc(C(=O)Nc2ccc(C(=O)Nc3ccccc3)cc2)cc1 | – | – | – | – | < 4.00 | – | –
5 | CCN(CC)C(=O)Oc1ccc(C(=O)Nc2cccc(CCNC(=O)c3ccccc3)c2)cc1 | – | 56 | 49 | – | 4.54 | 4.43 | residual activity [7]: 82%
6 | O=C(NCc1ccc(C(=O)NNC(=O)c2ccccc2)cc1)c1ccc(F)c(Cl)c1 | – | – | – | – | – | – | residual activity [7]: 102%
7 | CCN(CC)C(=O)Oc1ccc(C(=O)Nc2cccc3cc[nH]c23)cc1 | – | – | – | – | 5.66 | 5.43 | inhibition [8]: Active; inhibition [9]: Active; inhibition [10]: Active; inhibition [11]: inactive; inhibition [12]: inactive; inhibition [13]: Active; inhibition [14]: Active; inhibition [15]: Active; inhibition [16]: Active; residual activity [17]: 24%; residual activity [18]: 16%; inhibition [19]: inactive
8 | CCN(CC)C(=O)Oc1ccc(C(=O)Nc2ccc(CCNS(=O)(=O)c3ccc(F)c(Cl)c3)cc2)cc1 | 0 | – | – | 0 | – | – | inhibition [2]: 21%; inhibition [3]: 26%
9 | CCN(CC)C(=O)Oc1ccc(C(=O)Nc2ccccc2)cc1 | – | – | – | – | 5.22 to 5.24 | 5.07 | residual activity [17]: 49%; residual activity [18]: 37%
10 | O=C(NNC(=O)c1ccc(CNS(=O)(=O)c2ccc(F)c(Cl)c2)cc1)c1ccccc1 | – | < 15 | < 15 | – | – | – | pIC50 [20]: 6.77; residual activity [17]: 95%; residual activity [18]: 88%; residual activity [21]: 5.1%
11 | CCN(CC)C(=O)Oc1ccc(C(=O)Nc2ccc(CNS(=O)(=O)c3ccccc3)cc2)cc1 | 27 | 42 | 20 | 41 | 5.00 | 4.66 | –
12 | CCN(CC)C(=O)Oc1ccc(C(=O)Nc2cccc(CCNS(=O)(=O)c3cccnc3)c2)cc1 | 0 | 8.5 | 8.6 | 0 | 5.57 | 5.49 | Ratio IC50 [22]: < 6; Ratio IC50 [23]: < 6
13 | CCN(CC)C(=O)Oc1ccc(C(=O)Nc2cccc(CNS(=O)(=O)c3cccnc3)c2)cc1 | 0 | 52 | 42 | 0 | 4.64 | 4.47 | –
14 | CCN(CC)C(=O)Oc1ccc(C(=O)Nc2ccc(CNS(=O)(=O)c3cccnc3)cc2)cc1 | 0 | 58 | 45 | 0 | 4.62 | 4.46 | –
15 | CCN(CC)C(=O)Oc1ccc(C(=O)Nc2ccc(CCNS(=O)(=O)c3ccccc3)cc2)cc1 | 0 | – | – | 0 | – | – | inhibition [2]: 23%; inhibition [3]: 33%
16 | CCN(CC)C(=O)Oc1ccc(C(=O)Nc2cccc(CCNS(=O)(=O)c3ccc(F)c(Cl)c3)c2)cc1 | 0 | 41 | 28 | 0 | 5.89 | 5.62 | Ratio IC50 [22]: < 6; Ratio IC50 [23]: < 6
